These results are taken from ChEMBL document CHEMBL1135739, “Radiolabeled amino acids for tumor imaging with PET: radiosynthesis and biological evaluation of 2-amino-3-[18F]fluoro-2-methylpropanoic acid and 3-[18F]fluoro-2-methyl-2-(methylamino)propanoic acid” (J Med Chem, 2002).

For data set [1], the species on record is Rattus norvegicus. Kind of data set: Radioactivity distribution in kidney of normal fischer rat after injection of [18F]-fluoro-2-methyl-2-(methylamino)propanoic acid after 60 min. The data set is classed as ADME, organism-based. The conditions noted are these: in vivo, 1 h. The procedure, abridged:
(§1)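 Normal male Fischer 344 rats (200–250 g), anesthetized with i.m. ketamine:xylazine (1:1), got ~85 μCi of tracer in 0.3 mL sterile water i.v. via tail-vein catheter. Groups of four were killed at 5, 30, 60 or 120 min. Tissues were weighed and gamma-counted against dose standards, and counts were decay-corrected to %ID/g. Results are mean ± standard error (n = 4), compared by one-way ANOVA.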

The species named for data set [2] is Rattus norvegicus. Kind of data set: Radioactivity distribution in liver of normal fischer rat after injection of [18F]-fluoro-2-methyl-2-(methylamino)propanoic acid after 5 min. It counts as ADME, organism-based. The note with it: in vivo. The procedure, abridged: (§2)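 Male Fischer 344 rats (200–250 g), fed ad libitum, anesthetized with intramuscular ketamine:xylazine (1:1, 0.1 mL/100 g). About 85 μCi tracer in 0.3 mL sterile water was given by tail-vein catheter. Groups of four were killed at 5, 30, 60 or 120 min. Tissues were weighed and gamma-counted against dose standards, decay-corrected, and expressed as %ID/g (mean ± standard error).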

The species entered for data set [3] is Rattus norvegicus. Kind of data set: Radioactivity distribution in heart of normal fischer rat after injection of [18F]-fluoro-2-methyl-2-(methylamino)propanoic acid after 120 min. The note with it: in vivo, 2 h. It counts as ADME, organism-based. The procedure, abridged: as §1
For data set [4], the species on record is Rattus norvegicus. Kind of data set: Radioactivity distribution in blood of normal fischer rat after injection of [18F]-fluoro-2-methyl-2-(methylamino)propanoic acid after 60 min. It counts as ADME, organism-based. The note with it: in vivo, 1 h. Summed up: as §1
Data set [5] is filed under the species Rattus norvegicus. Kind of data set: Radioactivity distribution in kidney of normal fischer rat after injection of [18F]-fluoro-2-methyl-2-(methylamino)propanoic acid after 30 min. It counts as ADME, organism-based. The note with it: in vivo, 0.5 h. The procedure, abridged:
as §1

The species named for data set [6] is Rattus norvegicus. Kind of data set: Radioactivity distribution in brain of normal fischer rat after injection of [18F]-fluoro-2-methyl-2-(methylamino)propanoic acid after 5 min. It counts as ADME, organism-based. The note with it: in vivo. The procedure, abridged:
as §1

The species entered for data set [7] is Rattus norvegicus. Kind of data set: Radioactivity distribution in spleen of normal fischer rat after injection of [18F]-fluoro-2-methyl-2-(methylamino)propanoic acid after 60 min. It counts as ADME, organism-based. The note with it: in vivo, 1 h. Summed up: (§3)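 Male Fischer 344 rats (200–250 g), fed ad libitum, under intramuscular ketamine:xylazine anesthesia, got ~85 μCi radiotracer in 0.3 mL sterile water by tail-vein catheter. Groups of four were killed at 5, 30, 60 or 120 min. Dissected tissues were weighed and gamma-counted with dose standards. Counts were decay-corrected and given as %ID/g, mean ± standard error. Tissues were compared by one-way ANOVA.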

Data set [8] is filed under the species Rattus norvegicus. Kind of data set: Radioactivity distribution in muscle of normal fischer rat after injection of [18F]-fluoro-2-methyl-2-(methylamino)propanoic acid after 5 min. The data set is classed as ADME, organism-based, Muscle tissue. The note with it: in vivo. Summed up: as §2
The species entered for data set [9] is Rattus norvegicus. Kind of data set: Radioactivity distribution in brain of normal fischer rat after injection of [18F]-fluoro-2-methyl-2-(methylamino)propanoic acid after 30 min. The data set is classed as ADME, organism-based. The conditions noted are these: in vivo, 0.5 h. Summed up: as §1
The species named for data set [10] is Rattus norvegicus. Kind of data set: Radioactivity distribution in pancreas of normal fischer rat after injection of [18F]-fluoro-2-methyl-2-(methylamino)propanoic acid after 30 min. The data set is classed as ADME, organism-based. The conditions noted are these: in vivo, 0.5 h. Summed up: as §2
The species named for data set [11] is Rattus norvegicus. Kind of data set: Radioactivity distribution in tumor of tumor-bearing fischer rat after injection of [18F]-fluoro-2-methyl-2-(methylamino)propanoic acid after 120 min. The note with it: in vivo, 2 h.
The species entered for data set [12] is Rattus norvegicus. Kind of data set: Radioactivity distribution in muscle of normal fischer rat after injection of [18F]-fluoro-2-methyl-2-(methylamino)propanoic acid after 30 min. The note with it: in vivo, 0.5 h. It counts as ADME, organism-based, Muscle tissue. The procedure, abridged:
as §2

The species entered for data set [13] is Rattus norvegicus. Kind of data set: Radioactivity distribution in blood of normal fischer rat after injection of [18F]-fluoro-2-methyl-2-(methylamino)propanoic acid after 120 min. It counts as ADME, organism-based. The conditions noted are these: in vivo, 2 h. Summed up:
as §1

For data set [14], the species on record is Rattus norvegicus. Kind of data set: Radioactivity distribution in muscle of normal fischer rat after injection of [18F]-fluoro-2-methyl-2-(methylamino)propanoic acid after 120 min. The data set is classed as ADME, organism-based, Muscle tissue. The note with it: in vivo, 2 h. The procedure, abridged:
as §2

The species named for data set [15] is Rattus norvegicus. Kind of data set: Radioactivity distribution in bone of normal fischer rat after injection of [18F]-fluoro-2-methyl-2-(methylamino)propanoic acid after 120 min. The conditions noted are these: in vivo, 2 h. The data set is classed as ADME, organism-based, Bone element. The procedure, abridged: as §1
The species named for data set [16] is Rattus norvegicus. Kind of data set: Radioactivity distribution in lung of normal fischer rat after injection of [18F]-fluoro-2-methyl-2-(methylamino)propanoic acid after 120 min. The data set is classed as ADME, organism-based. The note with it: in vivo, 2 h. The procedure, abridged: as §2
Data set [17] is filed under the species Rattus norvegicus. Kind of data set: Radioactivity distribution in testis of normal fischer rat after injection of [18F]-fluoro-2-methyl-2-(methylamino)propanoic acid after 60 min. It counts as ADME, organism-based. The conditions noted are these: in vivo, 1 h. Summed up: as §3
The species entered for data set [18] is Rattus norvegicus. Kind of data set: Radioactivity distribution in testis of normal fischer rat after injection of [18F]-fluoro-2-methyl-2-(methylamino)propanoic acid after 120 min. The conditions noted are these: in vivo, 2 h. The data set is classed as ADME, organism-based. The procedure, abridged: as §3
The species named for data set [19] is Rattus norvegicus. Kind of data set: Radioactivity distribution in heart of normal fischer rat after injection of [18F]-fluoro-2-methyl-2-(methylamino)propanoic acid after 30 min. The data set is classed as ADME, organism-based. The conditions noted are these: in vivo, 0.5 h. Summed up:
as §1

For data set [20], the species on record is Rattus norvegicus. Kind of data set: Radioactivity distribution in liver of normal fischer rat after injection of [18F]-fluoro-2-methyl-2-(methylamino)propanoic acid after 60 min. The data set is classed as ADME, organism-based. The conditions noted are these: in vivo, 1 h. The procedure, abridged:
as §2

Data set [21] is filed under the species Rattus norvegicus. Kind of data set: Radioactivity distribution in bone of normal fischer rat after injection of [18F]-fluoro-2-methyl-2-(methylamino)propanoic acid after 5 min. It counts as ADME, organism-based, Bone element. The note with it: in vivo. Summed up:
as §1

For data set [22], the species on record is Rattus norvegicus. Kind of data set: Radioactivity distribution in lung of normal fischer rat after injection of [18F]-fluoro-2-methyl-2-(methylamino)propanoic acid after 60 min. It counts as ADME, organism-based. The note with it: in vivo, 1 h. The procedure, abridged:
as §2

The species entered for data set [23] is Rattus norvegicus. Kind of data set: Radioactivity distribution in bone of normal fischer rat after injection of [18F]-fluoro-2-methyl-2-(methylamino)propanoic acid after 30 min. It counts as ADME, organism-based, Bone element. The note with it: in vivo, 0.5 h. Summed up:
as §1

Data set [24] is filed under the species Rattus norvegicus. Kind of data set: Radioactivity distribution in heart of normal fischer rat after injection of [18F]-fluoro-2-methyl-2-(methylamino)propanoic acid after 5 min. The data set is classed as ADME, organism-based. The conditions noted are these: in vivo. The procedure, abridged:
as §1

Several values for one entry are separate records, joined by “and”; a condition that tells them apart may be missing. Equal values may be shown once.

As for `CNC(C)(C[18F])C(=O)O.Cl` (centres undefined), the ID/g in the data set listed under Rattus norvegicus [1] is 2.73% and 2.79%; in the data set listed under Rattus norvegicus [2], 0.79% and 0.94%; in the data set listed under Rattus norvegicus [3], 0.17% and 0.19%; in the data set filed under Rattus norvegicus [4], 0.18% and 0.17%; in the data set filed under Rattus norvegicus [5], 4.6%; in the data set listed under Rattus norvegicus [6], 0.04% and < 0.032%. Moreover, the ID/g was 0.68% and 0.45% in the data set filed under Rattus norvegicus [7]; 0.16% and 0.22% in the data set filed under Rattus norvegicus [8]; 0.04% in the data set listed under Rattus norvegicus [9]; 3% in the data set listed under Rattus norvegicus [10]; 1.94% in the data set filed under Rattus norvegicus [11]; 0.16% in the data set filed under Rattus norvegicus [12]. In addition, the ID/g is 0.1% in the data set listed under Rattus norvegicus [13]; 0.13% and 0.16% in the data set filed under Rattus norvegicus [14]; 0.2% and 0.19% in the data set filed under Rattus norvegicus [15]; 0.3% and 0.19% in the data set filed under Rattus norvegicus [16]; 0.08% in the data set filed under Rattus norvegicus [17]; 0.06% and 0.08% in the data set filed under Rattus norvegicus [18]. For the same compound, the ID/g is 0.23% in the data set listed under Rattus norvegicus [19]; 0.78% and 0.85% in the data set listed under Rattus norvegicus [20]; 0.34% and 0.33% in the data set filed under Rattus norvegicus [21]; 0.38% and 0.26% in the data set listed under Rattus norvegicus [22]; 0.32% in the data set listed under Rattus norvegicus [23]; 0.22% and 0.34% in the data set filed under Rattus norvegicus [24].
